{"source": "ChEMBL document CHEMBL5705890", "about": "“Antitumor activity of an allosteric inhibitor of centromere-associated protein-E” (Proc Natl Acad Sci U S A, 2010)", "key": {"[1]": {"assay": "Binding affinity to human CENP-E T183A/K184T mutant assessed as inhibition constant"}, "647-V": {"tested_on": "647-V", "assay": "Anticancer activity against human 647-V cells assessed as cell growth inhibition measured after 72 hrs by DAPI staining based analysis", "assay_type": "functional", "summary_of_the_method": "(§1)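 Cells were seeded and, after 24 h, DNA content was read as T0. Cells were then exposed to varying drug concentrations for a further 72 h (T72). Fixed cells were DAPI-stained and DNA content measured by automated imaging. T72 values were normalized to T0. GI50 is the concentration giving 50% growth inhibition between T0 and Ymax, obtained by curve fitting.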"}, "BE(2)-C": {"tested_on": "BE(2)-C", "assay": "Anticancer activity against human BE2C cells assessed as cell growth inhibition measured after 72 hrs by DAPI staining based analysis", "assay_type": "functional", "summary_of_the_method": "as §1"}, "[2]": {"assay": "Anticancer activity against human C32TG cells assessed as cell growth inhibition measured after 72 hrs by DAPI staining based analysis", "assay_type": "functional", "summary_of_the_method": "(§2)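 Cells were seeded, and DNA content at 24 h after seeding (T0) was read by imaging of fixed, DAPI-stained cells. Cells were then exposed to a range of drug concentrations for a further 72 h (T72) and DNA content was read again. T72 values were normalized to T0, and GI50 was taken from curve fits as the concentration giving 50% growth inhibition relative to T0 and Ymax.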"}, "[3]": {"assay": "Anticancer activity against human CML-T1 cells assessed as cell growth inhibition measured after 72 hrs by DAPI staining based analysis", "assay_type": "functional", "summary_of_the_method": "as §2"}, "D283 Med [4]": {"tested_on": "D283 Med", "assay": "Anticancer activity against human D283 Med cells assessed as cell growth inhibition measured after 72 hrs by DAPI staining based analysis", "assay_type": "functional", "summary_of_the_method": "(§3)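 Cells seeded, DAPI-stained DNA content of fixed cells read by imaging 24 h after seeding (T0), and again after a further 72 h exposure to a range of drug concentrations (T72). T72 values were normalized to T0. Curve fits gave the concentration producing 50% growth inhibition relative to T0 and Ymax (GI50).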"}, "DB": {"tested_on": "DB", "assay": "Anticancer activity against human DB cells assessed as cell growth inhibition measured after 72 hrs by DAPI staining based analysis", "assay_type": "functional", "summary_of_the_method": "as §3"}, "EKVX": {"tested_on": "EKVX", "assay": "Anticancer activity against human EKVX cells assessed as cell growth inhibition measured after 72 hrs by DAPI staining based analysis", "assay_type": "functional", "summary_of_the_method": "as §3"}, "HuT78": {"tested_on": "HuT78", "assay": "Anticancer activity against human HuT78 cells assessed as cell growth inhibition measured after 72 hrs by DAPI staining based analysis", "assay_type": "functional"}, "IGROV-1": {"tested_on": "IGROV-1", "assay": "Anticancer activity against human IGROV-1 cells assessed as cell growth inhibition measured after 72 hrs by DAPI staining based analysis", "assay_type": "functional"}, "LOX IMVI": {"tested_on": "LOX IMVI", "assay": "Anticancer activity against human LOX IMVI cells assessed as cell growth inhibition measured after 72 hrs by DAPI staining based analysis", "assay_type": "functional"}, "MCF7 [5]": {"tested_on": "MCF7", "assay": "Anticancer activity against human MCF7 cells assessed as cell growth inhibition measured after 72 hrs by DAPI staining based analysis", "assay_type": "functional"}, "NCI-H23 [6]": {"tested_on": "NCI-H23", "assay": "Anticancer activity against human NCI-H23 cells assessed as cell growth inhibition measured after 72 hrs by DAPI staining based analysis", "assay_type": "functional"}, "[7]": {"assay": "Anticancer activity against human UM-SCC-12 cells assessed as cell growth inhibition measured after 72 hrs by DAPI staining based analysis", "assay_type": "functional"}, "[8]": {"assay": "Anticancer activity against human NL-SCLC3 cells assessed as cell growth inhibition measured after 72 hrs by DAPI staining based analysis", "assay_type": "functional"}, "SF-539": {"tested_on": "SF-539", "assay": "Anticancer activity against human SF-539 cells assessed as cell growth inhibition measured after 72 hrs by DAPI staining based analysis", "assay_type": "functional"}, "SNU-449": {"tested_on": "SNU-449", "assay": "Anticancer activity against human SNU-449 cells assessed as cell growth inhibition measured after 72 hrs by DAPI staining based analysis", "assay_type": "functional"}, "SW1417": {"tested_on": "SW1417", "assay": "Anticancer activity against human SW1417 cells assessed as cell growth inhibition measured after 72 hrs by DAPI staining based analysis", "assay_type": "functional"}, "SW1463": {"tested_on": "SW1463", "assay": "Anticancer activity against human SW1463 cells assessed as cell growth inhibition measured after 72 hrs by DAPI staining based analysis", "assay_type": "functional"}, "A-375": {"tested_on": "A-375", "assay": "Anticancer activity against human A-375 cells assessed as cell doubling measured for 72 hrs by DAPI staining based analysis", "assay_type": "functional"}, "BFTC-905": {"tested_on": "BFTC-905", "assay": "Anticancer activity against human BFTC-905 cells assessed as cell doubling measured for 72 hrs by DAPI staining based analysis", "assay_type": "functional"}, "CGTH-W-1": {"tested_on": "CGTH-W-1", "assay": "Anticancer activity against human CGTH-W-1 cells assessed as cell doubling measured for 72 hrs by DAPI staining based analysis", "assay_type": "functional"}, "D283 Med [9]": {"tested_on": "D283 Med", "assay": "Anticancer activity against human D283 Med cells assessed as cell doubling measured for 72 hrs by DAPI staining based analysis", "assay_type": "functional"}, "HCC1143": {"tested_on": "HCC1143", "assay": "Anticancer activity against human HCC1143 cells assessed as cell doubling measured for 72 hrs by DAPI staining based analysis", "assay_type": "functional"}, "HT-1080": {"tested_on": "HT-1080", "assay": "Anticancer activity against human HT-1080 cells assessed as cell doubling measured for 72 hrs by DAPI staining based analysis", "assay_type": "functional"}, "[10]": {"assay": "Anticancer activity against human KPL-1 cells assessed as cell doubling measured for 72 hrs by DAPI staining based analysis", "assay_type": "functional"}, "[11]": {"assay": "Anticancer activity against human MT-3 cells assessed as cell doubling measured for 72 hrs by DAPI staining based analysis", "assay_type": "functional"}, "[12]": {"assay": "Anticancer activity against human MV-522 cells assessed as cell doubling measured for 72 hrs by DAPI staining based analysis", "assay_type": "functional"}, "NCI-H23 [13]": {"tested_on": "NCI-H23", "assay": "Anticancer activity against human NCI-H23 cells assessed as cell doubling measured for 72 hrs by DAPI staining based analysis", "assay_type": "functional"}, "NCI-H596": {"tested_on": "NCI-H596", "assay": "Anticancer activity against human NCI-H596 cells assessed as cell doubling measured for 72 hrs by DAPI staining based analysis", "assay_type": "functional"}, "NCI-H630": {"tested_on": "NCI-H630", "assay": "Anticancer activity against human NCI-H630 cells assessed as cell doubling measured for 72 hrs by DAPI staining based analysis", "assay_type": "functional"}, "OVCAR-4": {"tested_on": "OVCAR-4", "assay": "Anticancer activity against human OVCAR-4 cells assessed as cell doubling measured for 72 hrs by DAPI staining based analysis", "assay_type": "functional"}, "OVCAR-5": {"tested_on": "OVCAR-5", "assay": "Anticancer activity against human OVCAR-5 cells assessed as cell doubling measured for 72 hrs by DAPI staining based analysis", "assay_type": "functional"}, "OVCAR-8": {"tested_on": "OVCAR-8", "assay": "Anticancer activity against human OVCAR-8 cells assessed as cell doubling measured for 72 hrs by DAPI staining based analysis", "assay_type": "functional"}, "SNU-16": {"tested_on": "SNU-16", "assay": "Anticancer activity against human SNU-16 cells assessed as cell doubling measured for 72 hrs by DAPI staining based analysis", "assay_type": "functional"}, "SW-620": {"tested_on": "SW-620", "assay": "Anticancer activity against human SW620 cells assessed as cell doubling measured for 72 hrs by DAPI staining based analysis", "assay_type": "functional"}, "SW756": {"tested_on": "SW756", "assay": "Anticancer activity against human SW756 cells assessed as cell doubling measured for 72 hrs by DAPI staining based analysis", "assay_type": "functional"}, "U2OS": {"tested_on": "U2OS", "assay": "Anticancer activity against human U2OS cells assessed as cell doubling measured for 72 hrs by DAPI staining based analysis", "assay_type": "functional"}, "Y79": {"tested_on": "Y79", "assay": "Anticancer activity against human Y79 cells assessed as cell doubling measured for 72 hrs by DAPI staining based analysis", "assay_type": "functional"}, "[14]": {"assay": "Antitumor activity against human MV-522 cells in xenograft model assessed as difference between median time to endpoint time of treated versus control group at 62.5 mg/kg", "assay_type": "functional"}, "MCF7 [15]": {"tested_on": "MCF7", "assay": "Antitumor activity against human MCF7 cells in xenograft model assessed as difference between median time to endpoint time of treated versus control group at 62.5 mg/kg", "assay_type": "functional"}}, "note": "pKi: −log10 of the molar value.", "data": [{"smiles": "CC(C)Oc1ccc(C(=O)N[C@H](CNC(=O)CN(C)C)Cc2ccc(-c3cn4cccc([C@H](C)O)c4n3)cc2)cc1Cl", "note": "[GSK-923295A]", "values": [{"measurement": "pKi", "setting": "[1]", "value": 7.96}, {"measurement": "GI50", "setting": "647-V", "value": 0.072, "unit": "µM"}, {"measurement": "GI50", "setting": "BE(2)-C", "value": 0.093, "unit": "µM"}, {"measurement": "GI50", "setting": "[2]", "value": 0.028, "unit": "µM"}, {"measurement": "GI50", "setting": "[3]", "value": 0.013, "unit": "µM"}, {"measurement": "GI50", "setting": "D283 Med [4]", "value": 0.028, "unit": "µM"}, {"measurement": "GI50", "setting": "DB", "value": 0.021, "unit": "µM"}, {"measurement": "GI50", "setting": "EKVX", "value": 0.028, "unit": "µM"}, {"measurement": "GI50", "setting": "HuT78", "value": 0.04, "unit": "µM"}, {"measurement": "GI50", "setting": "IGROV-1", "value": 0.031, "unit": "µM"}, {"measurement": "GI50", "setting": "LOX IMVI", "value": 0.025, "unit": "µM"}, {"measurement": "GI50", "setting": "MCF7 [5]", "value": 0.029, "unit": "µM"}, {"measurement": "GI50", "setting": "NCI-H23 [6]", "value": 0.027, "unit": "µM"}, {"measurement": "GI50", "setting": "[7]", "value": 0.033, "unit": "µM"}, {"measurement": "GI50", "setting": "[8]", "value": 0.031, "unit": "µM"}, {"measurement": "GI50", "setting": "SF-539", "value": 0.028, "unit": "µM"}, {"measurement": "GI50", "setting": "SNU-449", "value": 0.236, "unit": "µM"}, {"measurement": "GI50", "setting": "SW1417", "value": 0.029, "unit": "µM"}, {"measurement": "GI50", "setting": "SW1463", "value": 0.031, "unit": "µM"}, {"measurement": "Activity", "setting": "A-375", "value": 3.04}, {"measurement": "Activity", "setting": "BFTC-905", "value": 3.49}, {"measurement": "Activity", "setting": "CGTH-W-1", "value": 3.66}, {"measurement": "Activity", "setting": "D283 Med [9]", "value": 1.27}, {"measurement": "Activity", "setting": "HCC1143", "value": 1.89}, {"measurement": "Activity", "setting": "HT-1080", "value": 3.05}, {"measurement": "Activity", "setting": "[10]", "value": 2.47}, {"measurement": "Activity", "setting": "[11]", "value": 2.93}, {"measurement": "Activity", "setting": "[12]", "value": 2.81}, {"measurement": "Activity", "setting": "NCI-H23 [13]", "value": 2.04}, {"measurement": "Activity", "setting": "NCI-H596", "value": 1.31}, {"measurement": "Activity", "setting": "NCI-H630", "value": 2.04}, {"measurement": "Activity", "setting": "OVCAR-4", "value": 2.94}, {"measurement": "Activity", "setting": "OVCAR-5", "value": 2.84}, {"measurement": "Activity", "setting": "OVCAR-8", "value": 3.26}, {"measurement": "Activity", "setting": "SNU-16", "value": 2.92}, {"measurement": "Activity", "setting": "SW-620", "value": 2.91}, {"measurement": "Activity", "setting": "SW756", "value": 2.36}, {"measurement": "Activity", "setting": "U2OS", "value": 3.08}, {"measurement": "Activity", "setting": "Y79", "value": 4.11}, {"measurement": "Time", "setting": "[14]", "value": 12.5, "unit": "days"}, {"measurement": "Time", "setting": "MCF7 [15]", "value": 5.4, "unit": "days"}]}]}
